Measurements taken from ChEMBL document CHEMBL2331271, “Stereoselective synthesis of a new class of potent and selective inhibitors of human Δ8,7-sterol isomerase” (Bioorg Med Chem, 2013).
≈ marks a conversion by molar mass, not a printed value. Calls of active or inactive are those of the source. The calls are words filed in the database; no cut-off is given here.

Assays:
[1] = test system: HL-60; assay: Cytotoxicity against human HL60 cells by MTT assay; format: cell-based
Summary of the method: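 Human leukemia HL-60 cells, kept in RPMI 1640 with 10% FBS without antibiotics at 37 °C, 5% CO2. Cytotoxicity by standard Mosmann MTT test. IC50 from dose-response curves run in triplicate, reported with 95% confidence interval and R2.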

[2] = target: 3-beta-hydroxysteroid-Delta(8),Delta(7)-isomerase (Homo sapiens, UniProt Q15125); assay: Inhibition of delta8,7-sterol isomerase-mediated cholesterol biosynthesis in human HL60 cells assessed as increase in zymostenol accumulation; format: cell-based, HL-60; conditions: for inhibition: HL-60
Sequence of 3-beta-hydroxysteroid-Delta(8),Delta(7)-isomerase (Q15125 whole entry): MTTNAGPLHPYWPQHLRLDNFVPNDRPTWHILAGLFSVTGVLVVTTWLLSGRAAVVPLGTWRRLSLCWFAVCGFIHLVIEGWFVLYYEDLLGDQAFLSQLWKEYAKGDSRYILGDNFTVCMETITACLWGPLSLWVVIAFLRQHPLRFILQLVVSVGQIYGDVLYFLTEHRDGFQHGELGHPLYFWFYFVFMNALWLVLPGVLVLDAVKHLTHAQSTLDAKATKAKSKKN
Summary of the method: (§1)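 HL-60 cells (10^6) incubated 24 h at 37 °C, 5% CO2 in lipid-free medium with 1% LPDS, with compound in ethanol at final 1 or 50 µM. Cells were then saponified in 1 M NaOH at 70 °C for 60 min, extracted into TBME with cholestane internal standard, and silylated with TSIM. The sterol pattern was read by GC-MS full scan, with sterols identified by retention time and MS against authentic samples.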

[3] = test system: Yarrowia lipolytica; assay: Antifungal activity against Yarrowia lipolytica assessed as inhibition of fungal growth; format: functional
Summary of the method: (§2)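 MIC by DIN 58940-84 broth dilution, strains kept in log phase at 28 °C in yeast extract/peptone/glucose medium, 0.5 McFarland standard. Compounds in ethanol stock 0.8 mg/mL, tested at 50, 25 and 12.5 µg/mL in duplicate wells. Controls: sterility, ethanol-only, clotrimazole 0.5 µg/mL, ketoconazole series. MIC = lowest concentration giving visibly complete growth inhibition.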

[4] = test system: Saccharomyces cerevisiae; assay: Antifungal activity against Saccharomyces cerevisiae assessed as inhibition of fungal growth; format: functional; summary of the method: as §2
[5] = test system: Nakaseomyces glabratus; assay: Antifungal activity against Candida glabrata assessed as inhibition of fungal growth; format: functional; summary of the method: as §2
[6] = Selectivity index, ratio of cytotoxic IC50 against human HL60 cells to IC50 for delta8,7-sterol isomerase-mediated cholesterol biosynthesis in human HL60 cells; format: functional, HL-60
Summary of the method: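 Cytotoxicity IC50 from the HL-60 MTT test, in triplicate. Cholesterol biosynthesis IC50 came from HL-60 cells given graded inhibitor concentrations for 24 h in lipid-free medium with 1% LPDS plus 2-13C-acetate at final 62.5 µg/mL. Labelled cholesterol was measured by GC-MS (ions 372–379, 462–469), normalised to Bradford protein, and % inhibition fitted sigmoidally with bottom 0, in triplicate.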

[7] = target: 3-beta-hydroxysteroid-Delta(8),Delta(7)-isomerase/Delta(24)-sterol reductase (Homo sapiens) (UniProt Q15125+Q15392); assay: Inhibition of Delta(8)-Delta(7) sterol isomerase/Delta(24)-sterol reductase-mediated cholesterol biosynthesis in human HL60 cells assessed as increase in zymostenol and zymosterol accumulation; format: cell-based; conditions: HL-60; summary of the method: as §1
Sequence of 3-beta-hydroxysteroid-Delta(8),Delta(7)-isomerase/Delta(24)-sterol reductase (Homo sapiens) (Q15125 whole entry, looked up): as the sequence (Q15125 whole entry) above
Sequence of 3-beta-hydroxysteroid-Delta(8),Delta(7)-isomerase/Delta(24)-sterol reductase (Homo sapiens) (Q15392 whole entry, looked up): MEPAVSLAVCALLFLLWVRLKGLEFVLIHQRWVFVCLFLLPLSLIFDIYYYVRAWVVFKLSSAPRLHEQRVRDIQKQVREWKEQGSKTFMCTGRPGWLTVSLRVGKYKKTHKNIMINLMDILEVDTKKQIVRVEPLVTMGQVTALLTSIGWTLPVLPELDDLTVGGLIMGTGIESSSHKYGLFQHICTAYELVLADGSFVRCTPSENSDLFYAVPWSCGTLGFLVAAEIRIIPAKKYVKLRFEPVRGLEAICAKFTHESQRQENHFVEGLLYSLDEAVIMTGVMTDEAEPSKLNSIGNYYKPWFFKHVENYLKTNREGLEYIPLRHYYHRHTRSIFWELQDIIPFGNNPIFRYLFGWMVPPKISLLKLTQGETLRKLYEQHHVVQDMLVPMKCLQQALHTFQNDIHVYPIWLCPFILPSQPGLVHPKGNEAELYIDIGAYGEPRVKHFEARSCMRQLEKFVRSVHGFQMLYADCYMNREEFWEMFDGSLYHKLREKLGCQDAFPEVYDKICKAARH

Row | Structure (SMILES) | IC50 [1] [µM] | IC50 [2] [µM] | MIC [3] [µg/mL] | MIC [4] [µg/mL] | MIC [5] [µg/mL] | inhibition [2] | Ratio IC50 [6] | inhibition [7]
1 | CC(C)CCC[C@@H](C)[C@H]1CC[C@@]2(C)[C@@H](O)[C@@H](N)CC[C@]12C | 11 | 0.581 | 25 (≈ 84.6 µM) | 25 (≈ 84.6 µM) | 25 (≈ 84.6 µM) | – | – | –
2 | CC(C)CCC[C@@H](C)[C@H]1CC[C@@]2(C)[C@H](O)[C@@H](NCc3cccc(Cl)c3Cl)CC[C@]12C | – | – | 25 (≈ 55 µM) | 25 (≈ 55 µM) | 25 (≈ 55 µM) | inactive | – | –
3 | Clc1ccccc1C(c1ccccc1)(c1ccccc1)n1ccnc1 [CLOTRIMAZOLE] | – | – | 1 (≈ 2.9 µM) | 0.5 (≈ 1.45 µM) | 2.5 (≈ 7.25 µM) | – | – | –
4 | C=CCCCN[C@H]1CC[C@]2(C)[C@@H]([C@H](C)CCCC(C)C)CC[C@@]2(C)[C@@H]1O | – | – | 25 (≈ 68.8 µM) | 25 (≈ 68.8 µM) | 25 (≈ 68.8 µM) | inactive | – | –
5 | CC(C)CCC[C@@H](C)[C@H]1CC[C@@]2(C)C(=O)[C@@H](NCc3cccnc3)CC[C@]12C | – | – | 25 (≈ 65 µM) | 25 (≈ 65 µM) | 25 (≈ 65 µM) | inactive | – | –
6 | CC(C)CCC[C@@H](C)[C@H]1CC[C@@]2(C)[C@@H](O)[C@@H](N(C)Cc3ccccc3)CC[C@]12C | 7 | 0.011 | 25 (≈ 62.6 µM) | 25 (≈ 62.6 µM) | 25 (≈ 62.6 µM) | – | 636 | –
7 | CC(C)CCC[C@@H](C)[C@H]1CC[C@@]2(C)[C@@H](O)[C@@H](N3CC(C)OC(C)C3)CC[C@]12C (mixture of isomers) | – | – | 25 | 25 | 25 | – | – | –
8 | CC(C)CCC[C@@H](C)[C@H]1CC[C@@]2(C)[C@@H](O)[C@@H](NCc3cccnc3)CC[C@]12C | – | – | 25 (≈ 64.7 µM) | 25 (≈ 64.7 µM) | 25 (≈ 64.7 µM) | – | – | –
9 | CC/C(=C(\c1ccccc1)c1ccc(OCCN(C)C)cc1)c1ccccc1 | – | – | – | – | – | – | – | Active
10 | Cc1cccc(N[C@H]2CC[C@]3(C)[C@@H]([C@H](C)CCCC(C)C)CC[C@@]3(C)C2=O)c1C | – | – | 25 (≈ 62.9 µM) | 25 (≈ 62.9 µM) | 25 (≈ 62.9 µM) | inactive | – | –
11 | CC(C)CCC[C@@H](C)[C@H]1CC[C@@]2(C)[C@@H](O)[C@@H](NCc3cccc(Cl)c3Cl)CC[C@]12C | – | – | 25 (≈ 55 µM) | 25 (≈ 55 µM) | 25 (≈ 55 µM) | – | – | –
12 | C=CCCCN(C)[C@H]1CC[C@]2(C)[C@@H]([C@H](C)CCCC(C)C)CC[C@@]2(C)[C@H]1O | 7 | 0.018 | 25 (≈ 66.2 µM) | 25 (≈ 66.2 µM) | 25 (≈ 66.2 µM) | – | 390 | –
13 | COc1ccc(CN[C@H]2CC[C@]3(C)[C@@H]([C@H](C)CCCC(C)C)CC[C@@]3(C)[C@H]2O)cc1 | – | – | 25 (≈ 60.1 µM) | 25 (≈ 60.1 µM) | 25 (≈ 60.1 µM) | – | – | –
14 | CC(C)CCC[C@@H](C)[C@H]1CC[C@@]2(C)C(=O)[C@@H](N3C(C)COCC3C)CC[C@]12C (stereo not given in full) | – | – | 25 (≈ 63.8 µM) | 25 (≈ 63.8 µM) | 25 (≈ 63.8 µM) | inactive | – | –
15 | CCN[C@H]1CC[C@]2(C)[C@@H]([C@H](C)CCCC(C)C)CC[C@@]2(C)[C@H]1O | – | – | 25 (≈ 77.3 µM) | 25 (≈ 77.3 µM) | 25 (≈ 77.3 µM) | – | – | –
16 | C=CCCCN[C@H]1CC[C@]2(C)[C@@H]([C@H](C)CCCC(C)C)CC[C@@]2(C)[C@H]1O | 15 | 0.058 | 25 (≈ 68.8 µM) | 25 (≈ 68.8 µM) | 25 (≈ 68.8 µM) | – | – | –
17 | CC(C)CCC[C@@H](C)[C@H]1CC[C@@]2(C)[C@@H](O)[C@@H](NCc3ccccc3)CC[C@]12C | 8 | 0.015 | 25 (≈ 64.8 µM) | 25 (≈ 64.8 µM) | 25 (≈ 64.8 µM) | – | – | –

Row | Structure (SMILES) | IC50 [1] [µM] | IC50 [2] [µM] | MIC [3] [µg/mL] | MIC [4] [µg/mL] | MIC [5] [µg/mL] | inhibition [2] | Ratio IC50 [6] | inhibition [7]
18 | CC(C)CCC[C@@H](C)[C@H]1CC[C@@]2(C)[C@@H](O)[C@@H](NCc3cccc(Cl)c3)CC[C@]12C | – | – | 25 (≈ 59.5 µM) | 25 (≈ 59.5 µM) | 25 (≈ 59.5 µM) | – | – | –
19 | C=CCCCN(Cc1ccccc1)[C@H]1CC[C@]2(C)[C@@H]([C@H](C)CCCC(C)C)CC[C@@]2(C)[C@H]1O | 17 | 0.082 | 25 (≈ 55.1 µM) | 25 (≈ 55.1 µM) | 25 (≈ 55.1 µM) | – | – | –
20 | CC(C)CCC[C@@H](C)[C@H]1CC[C@@]2(C)[C@H](O)[C@@H](NCc3ccc(I)o3)CC[C@]12C | – | – | 25 (≈ 49.9 µM) | 25 (≈ 49.9 µM) | 25 (≈ 49.9 µM) | inactive | – | –
21 | CC(C)CCC[C@@H](C)[C@H]1CC[C@@]2(C)[C@H](O)[C@@H](NCc3ccccc3)CC[C@]12C | – | – | 25 (≈ 64.8 µM) | 25 (≈ 64.8 µM) | 25 (≈ 64.8 µM) | inactive | – | –
22 | CC(C)CCC[C@@H](C)[C@H]1CC[C@@]2(C)[C@H](O)[C@@H](NCc3ccc(Cl)cc3Cl)CC[C@]12C | – | – | 25 (≈ 55 µM) | 25 (≈ 55 µM) | 25 (≈ 55 µM) | inactive | – | –
23 | COc1ccc(CN[C@H]2CC[C@]3(C)[C@@H]([C@H](C)CCCC(C)C)CC[C@@]3(C)[C@H]2O)c(OC)c1 | – | – | 25 (≈ 56.1 µM) | 25 (≈ 56.1 µM) | 25 (≈ 56.1 µM) | – | – | –
24 | CC(C)CCC[C@@H](C)[C@H]1CC[C@@]2(C)[C@@H](O)[C@@H](N3CCN(C)CC3)CC[C@]12C | – | – | 25 (≈ 66 µM) | 25 (≈ 66 µM) | 25 (≈ 66 µM) | – | – | –
25 | CC(C)CCC[C@@H](C)[C@H]1CC[C@@]2(C)[C@@H](O)[C@@H](NCc3ccc(I)o3)CC[C@]12C | – | – | 25 (≈ 49.9 µM) | 25 (≈ 49.9 µM) | 25 (≈ 49.9 µM) | – | – | –
26 | CC(C)CCC[C@@H](C)[C@H]1CC[C@@]2(C)[C@@H](O)[C@@H](NCc3ccoc3)CC[C@]12C | – | – | 25 (≈ 66.6 µM) | 25 (≈ 66.6 µM) | 25 (≈ 66.6 µM) | – | – | –
27 | CC(C)CCC[C@@H](C)[C@H]1CC[C@@]2(C)[C@@H](O)[C@@H](N(Cc3ccccc3)Cc3ccccc3)CC[C@]12C | 27 | > 1 | 25 (≈ 52.5 µM) | 25 (≈ 52.5 µM) | 25 (≈ 52.5 µM) | – | – | –
28 | CC(C)CCC[C@@H](C)[C@H]1CC[C@@]2(C)[C@@H](O)[C@@H](NCc3ccc(Cl)cc3Cl)CC[C@]12C | – | – | 25 (≈ 55 µM) | 25 (≈ 55 µM) | 25 (≈ 55 µM) | – | – | –
29 | CC(C)CCC[C@@H](C)[C@H]1CC[C@@]2(C)C(=O)[C@@H](N3CCN(C)CC3)CC[C@]12C | – | – | 25 (≈ 66.4 µM) | 25 (≈ 66.4 µM) | 25 (≈ 66.4 µM) | inactive | – | –
30 | CC(C)CCC[C@@H](C)[C@H]1CC[C@@]2(C)[C@@H](O)[C@@H](N(C)C)CC[C@]12C | 17 | 0.576 | 25 (≈ 77.3 µM) | 25 (≈ 77.3 µM) | 25 (≈ 77.3 µM) | – | – | –
31 | CC(C)CCC[C@@H](C)[C@H]1CC[C@@]2(C)[C@H](O)[C@@H](NCc3cccc(Cl)c3)CC[C@]12C | – | – | 25 (≈ 59.5 µM) | 25 (≈ 59.5 µM) | 25 (≈ 59.5 µM) | inactive | – | –
32 | CC(C)CCC[C@@H](C)[C@H]1CC[C@@]2(C)[C@H](O)[C@@H](NCc3ccoc3)CC[C@]12C | – | – | 25 (≈ 66.6 µM) | 25 (≈ 66.6 µM) | 25 (≈ 66.6 µM) | inactive | – | –
33 | Cc1cccc(N[C@H]2CC[C@]3(C)[C@@H]([C@H](C)CCCC(C)C)CC[C@@]3(C)[C@H]2O)c1C (mixture of isomers) | – | – | 25 | 25 | 25 | – | – | –
34 | CC(C)CCC[C@@H](C)[C@H]1CC[C@@]2(C)C(=O)[C@@H](N(C)C)CC[C@]12C | – | – | 25 (≈ 77.7 µM) | 25 (≈ 77.7 µM) | 25 (≈ 77.7 µM) | inactive | – | –
